Results taken from ChEMBL document CHEMBL1121496, “Metabolism of 6-substituted benzo[a]pyrene derivatives: O-dealkylation and regiospecificity in aromatic hydroxylation” (J Med Chem, 1980).

Columns and labels:
Assay type in all cases: functional
[1] = species: Rattus norvegicus; experiment: Rate of hydroxylation by liver microsomes in rats induced with 3-MC; Rates are expressed as pmol of product per 30 min per mg of protein
Method in brief: (§1)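 Male Wistar MRC rats (7–8 weeks old) received 3-MC 40 mg/kg ip in olive oil twice daily for 3 days and were fasted for the final 24 h. Liver microsomes were incubated at 0.5 mg protein/mL with substrate (BP in acetone, others in Me₂SO) for 30 min. Phenolic metabolites were read by fluorescence in base against synthetic phenol standards. Each rat was run in duplicate against a heat- or acetone-inactivated blank, and results are reported as mean ± SE.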

[2] = species: Rattus norvegicus; experiment: Rate of O-Dealkylation by liver microsomes in rats induced with 3-MC; Rates are expressed as pmol of product per 30 min per mg of protein; method in brief: as §1
[3] = species: Rattus norvegicus; experiment: Rate of hydroxylation by lung microsomes in rats induced with 3-MC; Rates are expressed as pmol of product per 30 min per mg of protein
Method in brief: (§2)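 For lung microsomes from 3-MC-induced rats, the dose was 40 mg/kg ip in olive oil, given twice daily for 3 days, followed by a 24 h fast. Incubation used 1.0 mg microsomal protein/mL, with BP added in acetone and derivatives in Me₂SO. Base-extractable phenols were measured by fluorescence and quantitated with synthetic hydroxy-BP standards. Duplicates were corrected against inactivated-microsome blanks, and results are given as mean ± SE across individual rats.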

[4] = species: Rattus norvegicus; experiment: Rate of hydroxylation by lung microsomes in rats induced with PB; Rates are expressed as pmol of product per 30 min per mg of protein
Method in brief: (§3)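 Rats were pretreated with phenobarbital, 40 mg/kg ip in saline, twice daily for 3 days, and fasted the last 24 h. Lung microsomes were incubated at 1.0 mg protein/mL with substrate in acetone (BP) or Me₂SO. Product formed over 30 min was measured as fluorescence of phenolic metabolites in basic solution against synthetic phenol standards. Determinations were made in duplicate versus a heat-inactivated blank, and results are reported as mean ± SE.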

[5] = species: Rattus norvegicus; experiment: Rate of hydroxylation by liver microsomes in rats induced with PB; Rates are expressed as pmol of product per 30 min per mg of protein
Method in brief: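 Liver microsomes (two livers pooled) from 7- or 8-week-old male Wistar MRC rats given phenobarbital 40 mg/kg ip in saline twice daily for 3 days, fasted final 24 h. Incubation at 0.5 mg protein/mL, with BP (80 nmol) in acetone or other substrates in Me2SO. Phenolic metabolites were read by fluorescence in base, quantitated against synthetic 3- or 1-phenol standards, in duplicate versus heat-inactivated blank; mean ± SE across rats.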

[6] = species: Rattus norvegicus; experiment: Rate of O-Dealkylation by liver microsomes in rats induced with PB; Rates are expressed as pmol of product per 30 min per mg of protein
Method in brief: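 Phenobarbital-induced rats: male Wistar MRC, 7–8 weeks, 40 mg/kg ip in saline twice daily for 3 days, fasted 24 h. Liver microsomes were used at 0.5 mg protein/mL. BP ethers were added in Me2SO, and phenolic products were measured by fluorescence of basic solutions against phenol standards. p-Nitroanisole O-demethylase was assayed by a modified Netter–Seidel method. Runs were in duplicate versus heat-inactivated blank; mean ± SE across rats.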

[7] = species: Rattus norvegicus; experiment: Rate of 3-hydroxylation by lung microsomes in rats induced with 3-MC; Rates are expressed as pmol of product per 30 min per mg of protein
Method in brief: (§4)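 Microsomes from lungs (two rats pooled) of 7- or 8-week-old male Wistar MRC rats dosed ip twice daily for 3 days with 3-MC 40 mg/kg in olive oil or phenobarbital 40 mg/kg in saline, then fasted 24 h. Incubation at 1.0 mg protein/mL. BP was added in acetone, other substrates in Me2SO. Base-extracted phenols were read by fluorescence against synthetic phenol standards, in duplicate versus heat-inactivated blank; mean ± SE across rats.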

[8] = species: Rattus norvegicus; experiment: Rate of 3-hydroxylation by lung microsomes in rats induced with PB; Rates are expressed as pmol of product per 30 min per mg of protein; method in brief: as §4
[9] = species: Rattus norvegicus; experiment: Rate of O-Dealkylation by lung microsomes in rats induced with PB; Rates are expressed as pmol of product per 30 min per mg of protein; method in brief: as §3
[10] = species: Rattus norvegicus; experiment: Rate of O-Dealkylation by lung microsomes in rats induced with 3-MC; Rates are expressed as pmol of product per 30 min per mg of protein; method in brief: as §2

SMILES | Rate (pmol/30 min/mg protein) [1] | Rate (pmol/30 min/mg protein) [2] | Rate (pmol/30 min/mg protein) [3] | also measured
COc1ccc2ccc3c(OC)c4ccccc4c4ccc1c2c34 | 5700 | – | – | –
COc1ccc2ccc3c4ccccc4c(OC)c4ccc1c2c43 | – | 1250 | – | –
COc1c2ccccc2c2ccc3cccc4ccc1c2c43 | 9010 | – | 576 | Rate (pmol/30 min/mg protein) [4]: 69; Rate (pmol/30 min/mg protein) [5]: 1980
COc1ccc([N+](=O)[O-])cc1 | – | 229000 | – | Rate (pmol/30 min/mg protein) [6]: 103000
CCCOc1ccc2ccc3c(OCCC)c4ccccc4c4ccc1c2c34 | – | 818 | – | –
COCc1c2ccccc2c2ccc3cccc4ccc1c2c43 | 7040 | – | 654 | –
OCc1c2ccccc2c2ccc3cccc4ccc1c2c43 | 1510 | – | 182 | –
c1ccc2c(c1)cc1ccc3cccc4ccc2c1c34 | 5810 | – | – | Rate [7]: 618 pM; Rate (pmol/30 min/mg protein) [5]: 1160; Rate [8]: 49 pM
CCOc1ccc2ccc3c(OCC)c4ccccc4c4ccc1c2c34 | – | 3360 | – | Rate (pmol/30 min/mg protein) [9]: 48; Rate (pmol/30 min/mg protein) [6]: 2850; Rate (pmol/30 min/mg protein) [10]: 156
